# Experiments:
# [1] = test system: Heart; experiment: Biodistribution in ICR mouse heart at 5 to 10 uCi, iv after 2 hrs; format: ADME, organism-based; conditions: in vivo
# Procedure, shortened: (§1)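 Male ICR mice (22–25 g) under isoflurane anesthesia; [125I] or [18F] tracer (5–10 μCi) in 0.15 mL of 0.1% bovine serum albumin solution injected into the tail vein. Groups of n = 3 per time point, killed by cervical dislocation. Organs removed, weighed and gamma-counted against diluted aliquots of injected dose, giving % dose/organ and % ID/g. Total blood activity assumed as 7% of body weight.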
# [2] = test system: Muscle tissue; experiment: Biodistribution in ICR mouse muscle at 5 to 10 uCi, iv after 2 mins; format: ADME, organism-based; conditions: in vivo; procedure, shortened: as §1
# [3] = test system: Muscle tissue; experiment: Biodistribution in ICR mouse muscle at 5 to 10 uCi, iv after 30 mins; format: ADME, organism-based; conditions: in vivo, 0.5 h; procedure, shortened: as §1
# [4] = test system: Muscle tissue; experiment: Biodistribution in ICR mouse muscle at 5 to 10 uCi, iv after 1 hr; format: ADME, organism-based; conditions: in vivo; procedure, shortened: as §1
# [5] = test system: Muscle tissue; experiment: Biodistribution in ICR mouse muscle at 5 to 10 uCi, iv after 2 hrs; format: ADME, organism-based; conditions: in vivo; procedure, shortened: as §1
# [6] = test system: Lung; experiment: Biodistribution in ICR mouse lung at 5 to 10 uCi, iv after 2 mins; format: ADME, organism-based; conditions: in vivo; procedure, shortened: as §1
# [7] = test system: Lung; experiment: Biodistribution in ICR mouse lung at 5 to 10 uCi, iv after 30 mins; format: ADME, organism-based; conditions: in vivo, 0.5 h; procedure, shortened: as §1
# [8] = test system: Lung; experiment: Biodistribution in ICR mouse lung at 5 to 10 uCi, iv after 1 hr; format: ADME, organism-based; conditions: in vivo; procedure, shortened: as §1
# [9] = Partition coefficient, log P of the compound; format: physicochemical; conditions: octanol/water
# Procedure, shortened: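 [125I] or [18F] tracer mixed with 3 g each of 1-octanol and 0.1 M phosphate buffer pH 7.4. Vortexed 3 min at room temperature, then centrifuged 5 min. Two 0.5 g samples from each layer counted; PC is the ratio of cpm/g in octanol to cpm/g in buffer. The octanol layer was repartitioned until values were consistent.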
# [10] = test system: Blood; experiment: Biodistribution in ICR mouse blood at 5 to 10 uCi, iv after 2 mins; format: ADME, organism-based; conditions: in vivo; procedure, shortened: as §1
# [11] = test system: Blood; experiment: Biodistribution in ICR mouse blood at 5 to 10 uCi, iv after 30 mins; format: ADME, organism-based; conditions: in vivo, 0.5 h; procedure, shortened: as §1
# [12] = test system: Blood; experiment: Biodistribution in ICR mouse blood at 5 to 10 uCi, iv after 1 hr; format: ADME, organism-based; conditions: in vivo; procedure, shortened: as §1
# [13] = test system: Blood; experiment: Biodistribution in ICR mouse blood at 5 to 10 uCi, iv after 2 hrs; format: ADME, organism-based; conditions: in vivo; procedure, shortened: as §1
# [14] = test system: Heart; experiment: Biodistribution in ICR mouse heart at 5 to 10 uCi, iv after 2 mins; format: ADME, organism-based; conditions: in vivo; procedure, shortened: as §1
# [15] = test system: Heart; experiment: Biodistribution in ICR mouse heart at 5 to 10 uCi, iv after 30 mins; format: ADME, organism-based; conditions: in vivo, 0.5 h; procedure, shortened: as §1
# [16] = test system: Heart; experiment: Biodistribution in ICR mouse heart at 5 to 10 uCi, iv after 1 hr; format: ADME, organism-based; conditions: in vivo; procedure, shortened: as §1
# [17] = test system: Lung; experiment: Biodistribution in ICR mouse lung at 5 to 10 uCi, iv after 2 hrs; format: ADME, organism-based; conditions: in vivo; procedure, shortened: as §1
# [18] = test system: Kidney; experiment: Biodistribution in ICR mouse kidney at 5 to 10 uCi, iv after 2 mins; format: ADME, organism-based; conditions: in vivo; procedure, shortened: as §1
# [19] = test system: Kidney; experiment: Biodistribution in ICR mouse kidney at 5 to 10 uCi, iv after 30 mins; format: ADME, organism-based; conditions: in vivo, 0.5 h; procedure, shortened: as §1
# [20] = test system: Kidney; experiment: Biodistribution in ICR mouse kidney at 5 to 10 uCi, iv after 1 hr; format: ADME, organism-based; conditions: in vivo; procedure, shortened: as §1
# [21] = test system: Kidney; experiment: Biodistribution in ICR mouse kidney at 5 to 10 uCi, iv after 2 hrs; format: ADME, organism-based; conditions: in vivo; procedure, shortened: as §1
# [22] = test system: Spleen; experiment: Biodistribution in ICR mouse spleen at 5 to 10 uCi, iv after 2 mins; format: ADME, organism-based; conditions: in vivo; procedure, shortened: as §1
# [23] = test system: Spleen; experiment: Biodistribution in ICR mouse spleen at 5 to 10 uCi, iv after 30 mins; format: ADME, organism-based; conditions: in vivo, 0.5 h; procedure, shortened: as §1
# [24] = test system: Spleen; experiment: Biodistribution in ICR mouse spleen at 5 to 10 uCi, iv after 1 hr; format: ADME, organism-based; conditions: in vivo; procedure, shortened: as §1
# [25] = test system: Spleen; experiment: Biodistribution in ICR mouse spleen at 5 to 10 uCi, iv after 2 hrs; format: ADME, organism-based; conditions: in vivo; procedure, shortened: as §1
# [26] = test system: Liver; experiment: Biodistribution in ICR mouse liver at 5 to 10 uCi, iv after 2 mins; format: ADME, organism-based; conditions: in vivo; procedure, shortened: as §1
# [27] = test system: Liver; experiment: Biodistribution in ICR mouse liver at 5 to 10 uCi, iv after 30 mins; format: ADME, organism-based; conditions: in vivo, 0.5 h; procedure, shortened: as §1
# [28] = test system: Liver; experiment: Biodistribution in ICR mouse liver at 5 to 10 uCi, iv after 1 hr; format: ADME, organism-based; conditions: in vivo; procedure, shortened: as §1
# [29] = test system: Liver; experiment: Biodistribution in ICR mouse liver at 5 to 10 uCi, iv after 2 hrs; format: ADME, organism-based; conditions: in vivo; procedure, shortened: as §1
# [30] = test system: Zone of skin; experiment: Biodistribution in ICR mouse skin at 5 to 10 uCi, iv after 2 mins; format: ADME, organism-based; conditions: in vivo; procedure, shortened: as §1
# [31] = test system: Zone of skin; experiment: Biodistribution in ICR mouse skin at 5 to 10 uCi, iv after 30 mins; format: ADME, organism-based; conditions: in vivo, 0.5 h; procedure, shortened: as §1
# [32] = test system: Zone of skin; experiment: Biodistribution in ICR mouse skin at 5 to 10 uCi, iv after 1 hr; format: ADME, organism-based; conditions: in vivo; procedure, shortened: as §1
# [33] = test system: Zone of skin; experiment: Biodistribution in ICR mouse skin at 5 to 10 uCi, iv after 2 hrs; format: ADME, organism-based; conditions: in vivo; procedure, shortened: as §1
# [34] = test system: Brain; experiment: Biodistribution in ICR mouse brain at 5 to 10 uCi, iv after 2 mins; format: ADME, organism-based; conditions: in vivo; procedure, shortened: as §1
# [35] = test system: Brain; experiment: Biodistribution in ICR mouse brain at 5 to 10 uCi, iv after 30 mins; format: ADME, organism-based; conditions: in vivo, 0.5 h; procedure, shortened: as §1
# [36] = test system: Brain; experiment: Biodistribution in ICR mouse brain at 5 to 10 uCi, iv after 1 hr; format: ADME, organism-based; conditions: in vivo; procedure, shortened: as §1
# [37] = test system: Brain; experiment: Biodistribution in ICR mouse brain at 5 to 10 uCi, iv after 2 hrs; format: ADME, organism-based; conditions: in vivo; procedure, shortened: as §1
# [38] = test system: Thyroid gland; experiment: Biodistribution in ICR mouse thyroid at 5 to 10 uCi, iv after 2 mins; format: ADME, organism-based; conditions: in vivo; procedure, shortened: as §1
# [39] = test system: Thyroid gland; experiment: Biodistribution in ICR mouse thyroid at 5 to 10 uCi, iv after 30 mins; format: ADME, organism-based; conditions: in vivo, 0.5 h; procedure, shortened: as §1
# [40] = test system: Thyroid gland; experiment: Biodistribution in ICR mouse thyroid at 5 to 10 uCi, iv after 1 hr; format: ADME, organism-based; conditions: in vivo; procedure, shortened: as §1
# [41] = test system: Thyroid gland; experiment: Biodistribution in ICR mouse thyroid at 5 to 10 uCi, iv after 2 hrs; format: ADME, organism-based; conditions: in vivo; procedure, shortened: as §1
smiles,measurement,setting,value
CN(C)c1ccc(-c2cn(-c3ccc([125I])cc3)nn2)cc1,Drug uptake,[1],0.56 % ID/g
same,Drug uptake,[2],0.76 % ID/g
same,Drug uptake,[3],1.11 % ID/g
same,Drug uptake,[4],0.61 % ID/g
same,Drug uptake,[5],0.36 % ID/g
same,Drug uptake,[6],8.93 % ID/g
same,Drug uptake,[7],2.55 % ID/g
same,Drug uptake,[8],1.66 % ID/g
same,logP,[9],3.4
same,Drug uptake,[10],2.84 % ID/g
same,Drug uptake,[11],1.63 % ID/g
same,Drug uptake,[12],1.33 % ID/g
same,Drug uptake,[13],1.21 % ID/g
same,Drug uptake,[14],6.61 % ID/g
same,Drug uptake,[15],1.34 % ID/g
same,Drug uptake,[16],0.78 % ID/g
same,Drug uptake,[17],1.43 % ID/g
same,Drug uptake,[18],11.5 % ID/g
same,Drug uptake,[19],3.66 % ID/g
same,Drug uptake,[20],2.13 % ID/g
same,Drug uptake,[21],1.52 % ID/g
same,Drug uptake,[22],5.32 % ID/g
same,Drug uptake,[23],1.35 % ID/g
same,Drug uptake,[24],0.89 % ID/g
same,Drug uptake,[25],0.69 % ID/g
same,Drug uptake,[26],17.4 % ID/g
same,Drug uptake,[27],6.93 % ID/g
same,Drug uptake,[28],3.74 % ID/g
same,Drug uptake,[29],2.49 % ID/g
same,Drug uptake,[30],0.71 % ID/g
same,Drug uptake,[31],2.2 % ID/g
same,Drug uptake,[32],1.93 % ID/g
same,Drug uptake,[33],1.19 % ID/g
same,Drug uptake,[34],7.22 % ID/g
same,Drug uptake,[35],1.94 % ID/g
same,Drug uptake,[36],0.64 % ID/g
same,Drug uptake,[37],0.29 % ID/g
same,Drug uptake,[38],3.17 % ID/g
same,Drug uptake,[39],11 % ID/g
same,Drug uptake,[40],17 % ID/g
same,Drug uptake,[41],89.1 % ID/g

# Reference: ChEMBL document CHEMBL1145427, “Quick assembly of 1,4-diphenyltriazoles as probes targeting beta-amyloid aggregates in Alzheimer's disease” (J Med Chem, 2007)
